# Published values of several laboratories.
# Lines come from different studies, so protocols differ.
# Cell line: Vero
# Read-out: cell growth or viability
Compound,method,time,quantity,value
COc1ccccc1CCNCc1c(N)nc(N)nc1C1CC1,SRB,,IC50,> 100 µM
N#CCCOc1ccc(Oc2ccccc2)cc1,,72 h,CC50,> 20 µM
CN(CC[C@H](N)CC(=O)N[C@H]1C=C[C@H](n2ccc(N)nc2=O)O[C@@H]1C(=O)O)C(=N)N,,,IC50,13.9 µM
CSc1c2c3c(n1C)C(=O)C(=O)C(Cl)=C3NCC2,MTT,72 h,IC50,> 17.7 µM
N#CCCCOc1ccc(Oc2ccccc2)cc1,,72 h,CC50,> 20 µM
FC(F)(F)Oc1ccc(Oc2ccc(CNCCNC3C4CC5CC(C4)CC3C5)cc2)cc1 (stereo not drawn),,18 h,IC50,3.9 µg/mL
O=[N+]([O-])c1ccc(-c2nn(-c3ccccc3)c3sc(NC(c4ccccc4O)P(=O)(Oc4ccccc4)Oc4ccccc4)nc23)cc1 (stereo not drawn),SRB,,IC50,> 100 µM
Cn1cc2c3c1C(=O)C(N)=C(Cl)C3=NCC2,MTT,72 h,IC50,> 21.3 µM
NNC(=O)c1ccncc1,,18 h,IC50,18000 µg/mL
CN(C)c1ccc(C(Nc2nc3c(-c4ccc([N+](=O)[O-])cc4)nn(-c4ccccc4)c3s2)P(=O)(Oc2ccccc2)Oc2ccccc2)cc1 (stereo not drawn),SRB,,IC50,> 100 µM
Nc1nc(N)c(CNCCc2ccccc2Cl)c(C2CC2)n1,SRB,,IC50,67 µM
C[C@H]1O[C@H](O[C@H]2CC[C@H](n3ccc(NC(=O)c4ccc(NC(=O)[C@@](C)(N)CO)cc4)nc3=O)O[C@@H]2C)[C@H](O)[C@@H](O)[C@@H]1N(C)C,,,IC50,> 100 µM
Nc1nc(N)c(CNCCc2cccc(F)c2)c(C2CC2)n1,SRB,,IC50,> 100 µM
CCCCCCCCn1cc(CN2CCC3(CC2)OCCO3)c2ccc(OC)cc21,,,IC50,46 µM
Nc1nc(N)c(CNCCc2ccc(Cl)c(Cl)c2)c(C2CC2)n1,SRB,,IC50,21 µM
[C-]#[N+]C(C)(C)C[C@@H]1C[C@H](C)[C@H]2CC[C@H](C)[C@@]3([N+]#[C-])CCC(=C)[C@@H]1[C@H]23,,,IC50,99.7 µM
Nc1nc(N)c(CNCCc2ccc(Cl)cc2Cl)c(C2CC2)n1,SRB,,IC50,31 µM
CO[C@H]1/C=C/O[C@@]2(C)Oc3c(C)c(O)c4c(O)c(c(/C=N/N5CCN(C)CC5)c(O)c4c3C2=O)NC(=O)/C(C)=C\C=C\[C@H](C)[C@H](O)[C@@H](C)[C@@H](O)[C@@H](C)[C@H](OC(C)=O)[C@@H]1C,,,IC50,113 µM
